According to ChEMBL document CHEMBL4219075, “Synthesis and evaluation of novel dolastatin 10 derivatives for versatile conjugations” (Bioorg Med Chem, 2018):
Activity calls are given as the source filed them. The rule behind the calls is not given here. Non-standard residues stand in square brackets, D forms with d. Residues, ends and D or L forms follow the SMILES beside them. *: point of attachment. Dolaproine = CO[C@@H]([C@@H]1CCCN1)[C@@H](C)C(=O)O; Dil = CC[C@H](C)[C@H](NC)[C@@H](CC(=O)O)OC; X1 = C[C@@H](N*)[C@@H](O)c1ccccc1; NMeV = CN[C@H](C(=O)O)C(C)C

Key:
Sus scrofa [1] = species on record: Sus scrofa; assay: Inhibition of porcine brain tubulin polymerization measured every minute for 60 mins by absorbance spectroscopic analysis
In short: (§1)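 Fluorescence-based HTS kit assay run with porcine brain tubulin at about 100 µg per well in general tubulin buffer. Compound at 3, 1 or 0.3 µM final, in duplicate, added at the start. Run at 37°C for 60 min, reading OD 360 nm (emission 450 nm) each minute. Polymerization compared with buffer-treated tubulin.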

A549 = assay: Cytotoxicity against human A549 cells after 2 days by cell titer 96 aqueous one solution based assay; format: functional; settings: A549, 48 h
In short: (§2)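 Cells (DMEM + 10% heat-inactivated FBS for SKOV-3 and A549) seeded at about 5000−50000/well and held overnight at 37°C, 5% CO2. DMSO stocks were diluted into medium with 1% FBS and no folic acid. Compounds at various concentrations were added in triplicate and incubated 2 days. MTS reagent was added for 1–2 h, absorbance read at 490 nm, and percent survival calculated versus untreated wells.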

SK-OV-3 = assay: Cytotoxicity against human SKOV3 cells after 2 days by cell titer 96 aqueous one solution based assay; format: functional; settings: SK-OV-3, 48 h; in short: as §2
L1210 = assay: Cytotoxicity against mouse L1210 cells after 2 days by cell titer 96 aqueous one solution based assay; format: functional; settings: L1210, 48 h
In short: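 Mouse L1210 leukemia cells in RPMI-1640 + 10% heat-inactivated FBS were seeded at about 5000−50000/well and incubated overnight at 37°C, 5% CO2. Compounds were diluted in RPMI with 1% FBS and no folic acid, added at various concentrations in triplicate, and incubated 2 days. MTS was added for 1–2 h, A490 read, and survival expressed relative to untreated controls.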

[2] = Permeability of the compound at 200 umol/L after 5 hrs by PAMPA; format: ADME; settings: read-out: permeability
In short: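 Compound solution in the donor (receiver-plate) wells; 20% MeOH in PBS in the pre-coated filter-plate wells. The assembly was incubated 5 h at room temperature. Donor and acceptor concentrations were measured by LC-MS. Permeability was calculated from filter area 0.3 cm², donor 0.32 mL, acceptor 0.2 mL, t = 18,000 s and equilibrium concentration.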

Sus scrofa [3] = species on record: Sus scrofa; assay: Inhibition of porcine brain tubulin polymerization at 0.3 to 3 uM measured every minute for 60 mins by absorbance spectroscopic analysis; in short: as §1
[4] = Ratio of IC50 for human SKOV3 cells to IC50 for porcine brain tubulin polymerization

Row | Compound | inhibition (Sus scrofa [1]) | IC50 (A549) | IC50 (SK-OV-3) | IC50 (L1210) | Papp at 5 h, 200 µM [2] | inhibition (Sus scrofa [3]) | Ratio IC50 [4]
1 | CC[C@H](C)[C@@H]([C@@H](CC(=O)N1CCC[C@H]1[C@H](OC)[C@@H](C)C(=O)N[C@@H](Cc1ccccc1)c1nc(C(=O)N(C)CCO)cs1)OC)N(C)C(=O)[C@@H](NC(=O)[C@H](C(C)C)N(C)C)C(C)C | Active | 1.6 nM | 1.5 nM | 8.5 nM | 0.077 ×10⁻⁶ cm/s | – | –
2 | CC[C@H](C)[C@@H]([C@@H](CC(=O)N1CCC[C@H]1[C@H](OC)[C@@H](C)C(=O)N[C@@H](Cc1ccccc1)c1nc(C(=O)OCCO)cs1)OC)N(C)C(=O)[C@@H](NC(=O)[C@H](C(C)C)N(C)C)C(C)C | Active | 1.8 nM | 0.086 nM | 4.7 nM | 0.04 ×10⁻⁶ cm/s | – | –
3 | CCOC(=O)c1csc([C@H](Cc2ccccc2)NC(=O)[C@H](C)[C@@H](OC)[C@@H]2CCCN2C(=O)C[C@@H](OC)[C@H]([C@@H](C)CC)N(C)C(=O)[C@@H](NC(=O)[C@H](C(C)C)N(C)C)C(C)C)n1 | Active | – | 0.024 nM | – | 3.2 ×10⁻⁶ cm/s | – | –
4 | CC[C@H](C)[C@@H]([C@@H](CC(=O)N1CCC[C@H]1[C@H](OC)[C@@H](C)C(=O)N[C@@H](Cc1ccccc1)c1nc(C(=O)N(C)CCN)cs1)OC)N(C)C(=O)[C@@H](NC(=O)[C@H](C(C)C)N(C)C)C(C)C | Active | 0.81 nM | 0.56 nM | 12 nM | 0.072 ×10⁻⁶ cm/s | – | –
5 | CC[C@H](C)[C@@H]([C@@H](CC(=O)N1CCC[C@H]1[C@H](OC)[C@@H](C)C(=O)N[C@H](C)[C@@H](O)c1ccccc1)OC)N(C)C(=O)[C@@H](NC(=O)[C@@H](NC)C(C)C)C(C)C (H-[NMeV]V[Dil][Dolaproine]-X1) | – | 1.3 nM | 0.66 nM | 2.1 nM | 0.079 ×10⁻⁶ cm/s | – | –
6 | CC[C@H](C)[C@@H]([C@@H](CC(=O)N1CCC[C@H]1[C@H](OC)[C@@H](C)C(=O)N[C@@H](Cc1ccccc1)c1nc(C(=O)NCCS)cs1)OC)N(C)C(=O)[C@@H](NC(=O)[C@H](C(C)C)N(C)C)C(C)C | Active | 1.9 nM | 0.44 nM | 31 nM | 1.1 ×10⁻⁶ cm/s | – | –
7 | CC[C@H](C)[C@@H]([C@@H](CC(=O)N1CCC[C@H]1[C@H](OC)[C@@H](C)C(=O)N[C@@H](Cc1ccccc1)c1nc(C(=O)OCCN)cs1)OC)N(C)C(=O)[C@@H](NC(=O)[C@H](C(C)C)N(C)C)C(C)C | Active | 0.83 nM | 0.85 nM | 29 nM | 0.007 ×10⁻⁶ cm/s | – | –
8 | CC[C@H](C)[C@@H]([C@@H](CC(=O)N1CCC[C@H]1[C@H](OC)[C@@H](C)C(=O)N[C@@H](Cc1ccccc1)c1nc(C(=O)OCCS)cs1)OC)N(C)C(=O)[C@@H](NC(=O)[C@H](C(C)C)N(C)C)C(C)C | Active | 6.9 nM | 0.13 nM | 14 nM | 0.005 ×10⁻⁶ cm/s | – | –
9 | CC[C@H](C)[C@@H]([C@@H](CC(=O)N1CCC[C@H]1[C@H](OC)[C@@H](C)C(=O)N[C@@H](Cc1ccccc1)c1nc(C(=O)N(C)CCNC)cs1)OC)N(C)C(=O)[C@@H](NC(=O)[C@H](C(C)C)N(C)C)C(C)C | Active | 1.9 nM | 0.19 nM | 14 nM | < 0.001 ×10⁻⁶ cm/s | – | –
10 | CCNC(=O)c1csc([C@H](Cc2ccccc2)NC(=O)[C@H](C)[C@@H](OC)[C@@H]2CCCN2C(=O)C[C@@H](OC)[C@H]([C@@H](C)CC)N(C)C(=O)[C@@H](NC(=O)[C@H](C(C)C)N(C)C)C(C)C)n1 | Active | 0.74 nM | 0.55 nM | 6.5 nM | 1.7 ×10⁻⁶ cm/s | – | –
11 | CC[C@H](C)[C@@H]([C@@H](CC(=O)N1CCC[C@H]1[C@H](OC)[C@@H](C)C(=O)N[C@@H](Cc1ccccc1)c1nc(C(=O)NCCNC)cs1)OC)N(C)C(=O)[C@@H](NC(=O)[C@H](C(C)C)N(C)C)C(C)C | Active | 9.9 nM | > 10 nM | 27 nM | 0.004 ×10⁻⁶ cm/s | – | –
12 | CC[C@H](C)[C@@H]([C@@H](CC(=O)N1CCC[C@H]1[C@H](OC)[C@@H](C)C(=O)N[C@@H](Cc1ccccc1)c1nc(C(=O)NCCN)cs1)OC)N(C)C(=O)[C@@H](NC(=O)[C@H](C(C)C)N(C)C)C(C)C | – | > 10 nM | > 10 nM | > 50 nM | 0.056 ×10⁻⁶ cm/s | Active | >30
13 | CC[C@H](C)[C@@H]([C@@H](CC(=O)N1CCC[C@H]1[C@H](OC)[C@@H](C)C(=O)N[C@@H](Cc1ccccc1)c1nc(C(=O)NCCO)cs1)OC)N(C)C(=O)[C@@H](NC(=O)[C@H](C(C)C)N(C)C)C(C)C | Active | 1.7 nM | 4.7 nM | 28 nM | 0.02 ×10⁻⁶ cm/s | – | –
14 | CC[C@H](C)[C@@H]([C@@H](CC(=O)N1CCC[C@H]1[C@H](OC)[C@@H](C)C(=O)N[C@@H](Cc1ccccc1)c1nc(C(=O)NCCc2ccc(O)cc2)cs1)OC)N(C)C(=O)[C@@H](NC(=O)[C@H](C(C)C)N(C)C)C(C)C | Active | 1.3 nM | 0.37 nM | 5.6 nM | 0.36 ×10⁻⁶ cm/s | – | –
15 | CC[C@H](C)[C@@H]([C@@H](CC(=O)N1CCC[C@H]1[C@H](OC)[C@@H](C)C(=O)N[C@@H](Cc1ccccc1)c1nc(C(=O)NCCc2ccc(N)cc2)cs1)OC)N(C)C(=O)[C@@H](NC(=O)[C@H](C(C)C)N(C)C)C(C)C | – | 1.1 nM | 0.27 nM | 4.1 nM | 0.3 ×10⁻⁶ cm/s | Active | >30
16 | CC[C@H](C)[C@@H]([C@@H](CC(=O)N1CCC[C@H]1[C@H](OC)[C@@H](C)C(=O)N[C@@H](Cc1ccccc1)c1nc(C(=O)N(C)CCS)cs1)OC)N(C)C(=O)[C@@H](NC(=O)[C@H](C(C)C)N(C)C)C(C)C | Active | 1.2 nM | 1.1 nM | 7 nM | 1.1 ×10⁻⁶ cm/s | – | –
